Data on seven molecules can be found in ChEMBL document CHEMBL1126205, “Novel spirosuccinimides with incorporated isoindolone and benzisothiazole 1,1-dioxide moieties as aldose reductase inhibitors and antihyperglycemic agents” (1992).

Molecules are shown by their SMILES. Active and inactive are the calls of the source. No cut-off for these calls is given here. Where only a bound is given, the exact number is not on record here.

The test system of assay [1] is Rattus norvegicus. The experiment in a line: In vivo galactitol inhibitory activity measured by its ability to inhibit galactitol accumulation in sciatic nerve at 4 mg/Kg/day. The format is functional. In outline:
(§1)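 Rats (n = 6) fed 20% galactose for 4 days, with compound given in the diet at the stated daily dose. Galactitol accumulation was measured in lens, sciatic nerve and diaphragm, and % inhibition was taken versus the nontreated group. Means are from three to eight drug-treated tissue samples. Dunnett's multiple comparison test was applied, with p > 0.05 reported as not significant.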

Assay [2] deals with Rattus norvegicus. The experiment in a line: In vivo galactitol inhibitory activity measured by its ability to inhibit galactitol accumulation in lens at 4 mg/Kg/day. Conditions: Lens of camera-type eye. It counts as functional. The method, boiled down: (§2)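 Rats (n = 6) fed 20% galactose for 4 days, with compound given in the diet at the stated mg/kg per day. Galactitol accumulation in lens, sciatic nerve or diaphragm is scored as percent inhibition versus the non-treated group, as means of 3–8 drug-treated tissue samples. Dunnett's multiple comparison test applies; NS means p > 0.05.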

Assay [3] has as its system Rattus norvegicus. The experiment in a line: In vivo galactitol inhibitory activity measured by its ability to inhibit galactitol accumulation in diaphragm at 4 mg/Kg/day. The format is functional. In outline:
as §2

The target in assay [4] is Aldo-keto reductase family 1 member B1 (Bos taurus) (UniProt P16116). The experiment in a line: in vitro aldose reductase inhibitory activity measured by NADPH-dependent inhibition of glyceraldehyde reduction in a partially purified bovine lens preparation at 10e -6M conc. The method, boiled down:
(§3)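 Partially purified aldose reductase from bovine lens. Inhibition of NADPH-dependent glyceraldehyde reduction was measured at a single test concentration. Values are % inhibition of enzymatic activity, mean of two determinations.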

For assay [5] the target is unchanged. Put plainly: in vitro aldose reductase inhibitory activity measured by NADPH-dependent inhibition of glyceraldehyde reduction in a partially purified bovine lens preparation at 10e -7M conc.; g=no inhibitory activity. In outline:
as §3

Assay [6] relates to Mus musculus. The experiment in a line: Antihyperglycemic activity was determined by measuring percent decrease in plasma glucose at 100 mg/kg/day. The format is functional. In outline:
(§4)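 Male db/db (C57BL/KsJ) mice, 4–6 per group, dosed at 100 mg/kg per day. Plasma glucose of the drug-treated group is expressed as percent decrease relative to a vehicle-treated control group. Values are mean ± SE, with p < 0.05 marked.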

The subject of assay [7] is Rattus norvegicus. Put plainly: In vivo galactitol inhibitory activity measured by its ability to inhibit galactitol accumulation in sciatic nerve at 94 mg/kg/day; NS=not significant. It counts as functional, organism-based. In outline: as §1
In assay [8] the test system is Rattus norvegicus. The experiment in a line: In vivo galactitol inhibitory activity measured by its ability to inhibit galactitol accumulation in lens at 94 mg/Kg/day; NS=not significant. It counts as functional, organism-based. Conditions: Lens of camera-type eye. The method, boiled down:
as §1

Assay [9] concerns the target Aldo-keto reductase family 1 member B1 (Bos taurus) (UniProt P16116). Put plainly: In vitro aldose reductase inhibitory activity measured by NADPH-dependent inhibition of glyceraldehyde reduction in a partially purified bovine lens preparation at 10E-6 M. The method, boiled down:
(§5)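 Aldose reductase partially purified from bovine lens. Inhibition of NADPH-dependent glyceraldehyde reduction is measured at the single stated concentration and reported as percent inhibition, the mean of two determinations.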

Assay [10] has the same target. Put plainly: In vitro aldose reductase inhibitory activity measured by NADPH-dependent inhibition of glyceraldehyde reduction in a partially purified bovine lens preparation at 10E-7 M. In outline: as §5
Assay [11] has as its system Mus musculus. The experiment in a line: Antihyperglycemic activity measured as percent decrease in mice plasma glucose at 100 mg/Kg/day. It counts as functional. In outline:
as §4

Assay [12] concerns Rattus norvegicus. Put plainly: In vivo galactitol inhibitory activity measured by its ability to inhibit galactitol accumulation in lens at 66 mg/Kg/day. It counts as functional. Conditions: Lens of camera-type eye. In outline: as §1
Assay [13] concerns Rattus norvegicus. Put plainly: In vivo galactitol inhibitory activity measured by its ability to inhibit galactitol accumulation in diaphragm at 66 mg/kg/day. The format is functional. The method, boiled down: as §2
The subject of assay [14] is Rattus norvegicus. Put plainly: In vivo galactitol inhibitory activity measured by its ability to inhibit galactitol accumulation in sciatic nerve at 66 mg/Kg/day. The format is functional. The method, boiled down:
as §1

The test system of assay [15] is Mus musculus. The experiment in a line: Antihyperglycemic activity was determined by measuring percent decrease in plasma glucose at 1 mg/kg/day. The format is functional.
Assay [16] has as its system Mus musculus. Put plainly: Antihyperglycemic activity was determined by measuring percent decrease in plasma glucose at 5 mg/kg/day. The format is functional.
The test system of assay [17] is Rattus norvegicus. The experiment in a line: In vivo galactitol inhibitory activity measured by its ability to inhibit galactitol accumulation in sciatic nerve at 6 mg/Kg/day; NS=Not significant (% Inhibition). It counts as functional, organism-based. The method, boiled down:
as §1

Assay [18] relates to Rattus norvegicus. The experiment in a line: In vivo galactitol inhibitory activity measured by its ability to inhibit galactitol accumulation in sciatic nerve at 9 mg/Kg/day. It counts as functional. The method, boiled down:
as §1

Assay [19] has as its system Rattus norvegicus. Put plainly: In vivo galactitol inhibitory activity measured by its ability to inhibit galactitol accumulation in sciatic nerve at 3 mg/Kg/day; NS=Not significant (% Inhibition). The format is functional, organism-based. The method, boiled down:
as §1

Assay [20] has as its system Rattus norvegicus. The experiment in a line: In vivo galactitol inhibitory activity measured by its ability to inhibit galactitol accumulation in sciatic nerve at 50 mg/Kg/day. It counts as functional. The method, boiled down: as §1
For assay [21], the system named is Rattus norvegicus. The experiment in a line: In vivo galactitol inhibitory activity measured by its ability to inhibit galactitol accumulation in lens at 9 mg/Kg/day. Conditions: Lens of camera-type eye. It counts as functional. In outline:
as §1

The test system of assay [22] is Rattus norvegicus. Put plainly: In vivo galactitol inhibitory activity measured by its ability to inhibit galactitol accumulation in lens at 50 mg/Kg/day. The format is functional. As to conditions: Lens of camera-type eye. The method, boiled down:
as §2

Assay [23] relates to Rattus norvegicus. Put plainly: In vivo galactitol inhibitory activity measured by its ability to inhibit galactitol accumulation in lens at 6 mg/Kg/day; NS=Not significant (% Inhibition). It counts as functional, organism-based. Conditions: Lens of camera-type eye. The method, boiled down:
as §2

The subject of assay [24] is Rattus norvegicus. The experiment in a line: In vivo galactitol inhibitory activity measured by its ability to inhibit galactitol accumulation in diaphragm at 3 mg/Kg/day. The format is functional. In outline: as §2
Assay [25] concerns Rattus norvegicus. The experiment in a line: In vivo galactitol inhibitory activity measured by its ability to inhibit galactitol accumulation in diaphragm at 50 mg/Kg/day. It counts as functional. The method, boiled down:
as §2

In assay [26] the test system is Rattus norvegicus. Put plainly: In vivo galactitol inhibitory activity measured by its ability to inhibit galactitol accumulation in diaphragm at 6 mg/Kg/day. It counts as functional. The method, boiled down: as §2
Assay [27] deals with Rattus norvegicus. The experiment in a line: In vivo galactitol inhibitory activity measured by its ability to inhibit galactitol accumulation in diaphragm at 9 mg/Kg/day. The format is functional. The method, boiled down:
as §2

Assay [28] concerns Rattus norvegicus. Put plainly: In vivo galactitol inhibitory activity measured by its ability to inhibit galactitol accumulation in lens at 3 mg/Kg/day; NS=Not significant (% Inhibition). The format is functional, organism-based. As to conditions: Lens of camera-type eye. The method, boiled down: as §2
Assay [29] concerns Rattus norvegicus. Put plainly: In vivo galactitol inhibitory activity measured by its ability to inhibit galactitol accumulation in diaphragm at 101 mg/kg/day. The format is functional. The method, boiled down: as §2
The subject of assay [30] is Rattus norvegicus. The experiment in a line: In vivo galactitol inhibitory activity measured by its ability to inhibit galactitol accumulation in lens at 101 mg/Kg/day; NS=Not significant (% Inhibition). The format is functional, organism-based. Conditions: Lens of camera-type eye. In outline: as §2
In assay [31] the test system is Rattus norvegicus. Put plainly: In vivo galactitol inhibitory activity measured by its ability to inhibit galactitol accumulation in sciatic nerve at 101 mg/kg/day; NS=Not significant (% Inhibition). The format is functional, organism-based. The method, boiled down: as §1
Assay [32] concerns Rattus norvegicus. Put plainly: In vivo galactitol inhibitory activity measured by its ability to inhibit galactitol accumulation in sciatic nerve at 73 mg/Kg/day. It counts as functional. The method, boiled down:
as §1

Assay [33] relates to Rattus norvegicus. Put plainly: In vivo galactitol inhibitory activity measured by its ability to inhibit galactitol accumulation in diaphragm at 73 mg/Kg/day. The format is functional. The method, boiled down:
as §2

Regarding `O=C1NC(=O)[C@@]2(CCOc3ccc(F)cc32)N1` [SORBINIL], the inhibition in vivo at 4 mg/kg/day is 55% in the assay with Rattus norvegicus [1], 20% in the assay with Rattus norvegicus [2] and 69% with Rattus norvegicus [3].

Regarding `CC1(COc2ccc(CC3SC(=O)NC3=O)cc2)CCCCC1` (configuration not stated) [CIGLITAZONE], the inhibition in assay [4] was 9%. Moreover, the inhibition entry (in assay [5]; in the assay on Rattus norvegicus [7]; with Rattus norvegicus [8]) was “inactive” in each case. This molecule came in with a Decrease in the assay on Mus musculus [6] of 32%.

Consider `CN1C(=O)c2ccccc2C12CC(=O)NC2=O` (configuration not stated), for which the inhibition in assay [9] stood at 45%; in [10] it was 11%. The same molecule had a Decrease in the assay with Mus musculus [11] below 15%. Also, the figures for the inhibition in vivo at 66 mg/kg/day with Rattus norvegicus [12], in the assay with Rattus norvegicus [13] and in the assay with Rattus norvegicus [14] were 32%, 58% and 63%, respectively.

Take `Cc1oc(-c2ccccc2)nc1CCOc1ccc(CC2SC(=O)NC2=O)cc1` (configuration not stated): the Decrease in the assay with Mus musculus [15] was 40%; in the assay with Mus musculus [16], 52%.

As to `CN1C(=O)c2cc(Cl)c(Cl)cc2C12CC(=O)NC2=O` (configuration not stated), the inhibition was found to be 83% in [9] and 38% in assay [10]. Besides, the Decrease with Mus musculus [11] worked out at 31%. Also, the inhibition result with Rattus norvegicus [17], in the assay with Rattus norvegicus [19], in the assay with Rattus norvegicus [23] and with Rattus norvegicus [28] was “inactive” each time. Moreover, the inhibition in vivo at 9 mg/kg/day in the assay with Rattus norvegicus [18] stood at 25%; in the assay with Rattus norvegicus [21] it was 10%; with Rattus norvegicus [27], 57%. Further, the inhibition in vivo at 50 mg/kg/day in the assay with Rattus norvegicus [20] is 94%; in the assay with Rattus norvegicus [22], 71%; in the assay on Rattus norvegicus [25], 90%. For the same molecule, the inhibition in vivo at 3 mg/kg/day in the assay on Rattus norvegicus [24] was determined as 25%. In the assay on Rattus norvegicus [26], this molecule displayed an inhibition in vivo at 6 mg/kg/day of 44%.

For the molecule `O=C1CC2(C(=O)N1)c1ccccc1C(=O)N2Cc1ccc(Br)cc1F` (configuration not stated), the values for the inhibition in assay [9] and in assay [10] were 54% and 7%, respectively. In the assay on Mus musculus [11], this molecule yielded a Decrease of 36%. The molecule also showed an inhibition in vivo at 101 mg/kg/day in the assay with Rattus norvegicus [29] of 30%. Also, the inhibition entry with Rattus norvegicus [30] and with Rattus norvegicus [31] was “inactive” each time.

On to `CCN1C(=O)c2ccccc2C12CC(=O)NC2=O` (configuration not stated), for which the inhibition was 21% in assay [9] and 0% in assay [10]. Also, the inhibition in vivo at 73 mg/kg/day worked out at 47% in the assay on Rattus norvegicus [32] and 62% in the assay with Rattus norvegicus [33]. This molecule also showed an inhibition in vivo at 66 mg/kg/day in the assay with Rattus norvegicus [12] of 25%.
